# Measurements: ChEMBL document CHEMBL1154231, “Bioactive Nortriterpenoids from Schisandra grandiflora” (J Nat Prod, 2009)
# Tests used:
# K562 = assay: Cytotoxicity against human K562 cells after 48 hrs by sulforhodamine B assay; assay type: functional, cell-based; details: K562, 48 h
# [1] = Selectivity index, ratio of CC50 for human C8166 cells to EC50 for HIV1; assay type: toxicity, cell-based; details: read-out: Ratio CC50/EC50
# Method in brief: (§1)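 HIV-1-induced cytopathic effect inhibition in permanent human T-cell line C8166, giving EC50. Cytotoxicity to uninfected C8166 cells run in parallel by MTT, giving CC50. Selectivity index taken as CC50/EC50. AZT served as positive control.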
# [2] = system: Human immunodeficiency virus 1; assay: Antiviral activity against HIV1 infected in human C8166 cells assessed as inhibition of virus-induced cytopathic effect; assay type: functional, organism-based; details: Human immunodeficiency virus 1, C8166; method in brief: as §1
# HepG2 = assay: Cytotoxicity against human HepG2 cells after 48 hrs by sulforhodamine B assay; assay type: functional, cell-based; details: HepG2, 48 h
# [3] = Cytotoxicity against human C8166 cells by MTT assay; assay type: cell-based; method in brief: as §1
SMILES,IC50 (K562),selectivity ratio [1],EC50 [2],IC50 (HepG2),CC50 [3]
C[C@@H]1C(=O)[C@@]2(C)CC[C@]34C[C@]56OC(=O)C[C@H]5O[C@@](C)(CO)[C@@H]6CC[C@@]3(O)C(=O)[C@@]3(O[C@@]5(C[C@H](C)C(=O)O5)[C@@H]1[C@H]32)O4 [SCHIGRANDILACTONE A],0.13 µg/mL,1.1,80.2 µg/mL,0.19 µg/mL,
C[C@@H]1C(=O)[C@@]2(C)CC[C@]34C[C@]56OC(=O)C[C@H]5O[C@@](C)(CO)[C@@H]6C[C@@H]5O[C@@]53C(=O)[C@@]3(O[C@@]5(C[C@H](C)C(=O)O5)[C@@H]1[C@H]32)O4 [SCHIGRANDILACTONE B],3.19 µg/mL,4,20.8 µg/mL,0.2 µg/mL,
C[C@@H]1C(=O)[C@@]2(C)CC[C@]34C[C@]56OC(=O)C[C@H]5O[C@@](C)(CO)[C@@H]6[C@@H](O)C[C@H]3C(=O)[C@]3(O4)O[C@@]4(C[C@H](C)C(=O)O4)[C@@H]1[C@H]32 [SCHIGRANDILACTONE C],,12.7,5.1 µg/mL,,
Cc1cn([C@H]2C[C@H](N=[N+]=[N-])[C@@H](CO)O2)c(=O)[nH]c1=O [ZIDOVUDINE],,,,,> 200 µg/mL
